Measurements of several laboratories.
Protocols differ between the studies behind these lines.
HSD11B2: 11-beta-hydroxysteroid dehydrogenase type 2 (HSD11B2, Homo sapiens, UniProt P80365)
Hydroxyacylglutathione hydrolase, mitochondrial: Hydroxyacylglutathione hydrolase, mitochondrial (Homo sapiens, UniProt Q16775)
AMY2: Pancreatic alpha-amylase (AMY2, Sus scrofa, UniProt P00690)
SIRT2: NAD-dependent protein deacetylase sirtuin-2 (SIRT2, Homo sapiens, UniProt Q8IXJ6)
Maoa: Amine oxidase [flavin-containing] A (Maoa, Rattus norvegicus, UniProt P21396)

The inhibition of `C=C(CC)C(=O)c1ccc(OCC(=O)O)c(Cl)c1Cl` is reported as less than 40% (HSD11B2; enzyme activity; inhibitor; 20 µM; lysate).
With `c1ccc(CN(CCN(Cc2ccccn2)Cc2ccccn2)Cc2ccccn2)nc1` the inhibition was 47.6% (Hydroxyacylglutathione hydrolase, mitochondrial; cell-free assay; 100 µM).
For `CCN(O)N=Nc1ccc(S(=O)(=O)Nc2nccs2)cc1`, the inhibition was 63.2% (AMY2; enzyme activity; inhibitor; 300 µg/mL).
For `CC/C(=N\NC(=O)NCc1cccc(O)c1)c1ccc(O)c(C)c1O`, the inhibition was 0.7% (Fibroblast growth factor receptor 3 (FGFR3, Homo sapiens, UniProt P22607, V555M); enzyme activity; inhibitor; 0.1 µM).
`Cc1ccc(N(O)N=Nc2ccc(S(=O)(=O)Nc3onc(C)c3C)cc2)cc1` gave an inhibition of 42.1% (AMY2; enzyme activity; inhibitor; 180 µg/mL).
`CCOCCOCCNC(=S)NCCCC[C@H](NS(C)(=O)=O)C(=O)N[C@H](C)C(=O)N[C@@H](CCCNC(=N)N)C(N)=O` has an inhibition of 16% (SIRT2; enzyme activity; inhibitor; 100 µM).
`CN(CCOc1ccc(CC2SC(=O)NC2=O)cc1)c1ccccn1` (stereo not drawn) has an inhibition of less than 40% (HSD11B2; enzyme activity; inhibitor; 20 µM; lysate).
`COc1cc(C=CC(=O)CC(c2ccc(N(C)C)cc2)n2ccnc2)ccc1O` (stereo not drawn) has an inhibition of 77% (AMY2; enzyme activity; inhibitor; absorbance; 5 µg/mL).
`O=C1CC(CCNC(=S)NCCCC[C@H](NS(=O)(=O)c2cccc(F)c2)C(=O)N[C@@H](Cc2c[nH]c3ccccc23)C(=O)NC2CCC2)=NO1` has an inhibition of 9% (SIRT2; enzyme activity; inhibitor; 10 µM).
For `O=C(O)CN1CCN(CC(=O)O)CCN(CC(=O)O)CC1`, the inhibition was 5.98% (Hydroxyacylglutathione hydrolase, mitochondrial; cell-free assay; 500 µM).
For `O=C(NC1CCC1)[C@H](Cc1c[nH]c2ccccc12)NC(=O)[C@H](CCCCNC(=S)NCc1cc(O)no1)NS(=O)(=O)c1cccc(F)c1`, the inhibition was 13% (SIRT2; enzyme activity; inhibitor; 30 µM).
With `C[C@H]1O[C@H](O[C@H]2[C@H](O)[C@@H](O)[C@@H](O[C@H]3[C@H](O)[C@@H](O)C(O)O[C@@H]3CO)O[C@@H]2CO)[C@H](O)[C@@H](O)[C@@H]1N[C@H]1C=C(CO)[C@@H](O)[C@H](O)[C@H]1O` (stereo partly drawn) the inhibition was 32.1% (AMY2; enzyme activity; inhibitor; 30 µg/mL).
With `CCCCCCCCCCCCNC(=O)CCCCC[C@H](NC(=O)OCc1ccccc1)C(=O)N[C@@H](Cc1c[nH]c2ccccc12)C(=O)NC(C)C` the inhibition was 29% (SIRT2; enzyme activity; inhibitor; 100 µM).
The inhibition of `Cc1cccc(N(O)N=Nc2ccc(S(=O)(=O)Nc3onc(C)c3C)cc2)c1` is reported as 52.6% (AMY2; enzyme activity; inhibitor; 240 µg/mL).
For `COc1cc(C=Cc2cc(-c3ccc(N(C)C)cc3)nc(O)n2)ccc1O`, the inhibition was 60% (AMY2; enzyme activity; inhibitor; absorbance; 2.5 µg/mL).
`CN(O)N=Nc1ccc(S(=O)(=O)Nc2nccs2)cc1` has an inhibition of 26.3% (AMY2; enzyme activity; inhibitor; 60 µg/mL).
The inhibition of `O=C(NC1CCC1)[C@H](Cc1c[nH]c2ccccc12)NC(=O)[C@H](CCCCNC(=S)NCCn1nn[nH]c1=O)NS(=O)(=O)c1cccc(F)c1` is reported as 8% (SIRT2; enzyme activity; inhibitor; 100 µM).
With `Cc1noc(NS(=O)(=O)c2ccc(N=NN(C)O)cc2)c1C` the inhibition was 42.1% (AMY2; enzyme activity; inhibitor; 120 µg/mL).
`CC(=S)NCCCC[C@H](NC(=O)OCc1ccccc1)C(=O)N[C@@H](Cc1c[nH]c2ccccc12)C(=O)N[C@@H](CCCNC(=N)N)C(N)=O` has an inhibition of 20% (SIRT2; enzyme activity; inhibitor; 1 µM).
`CN(C)CCCN1c2ccccc2Sc2ccc(Cl)cc21` has an inhibition of less than 40% (HSD11B2; enzyme activity; inhibitor; 20 µM; lysate).
`CCCCCCCCCCCCNC(=S)NCCCC[C@H](NC(=O)OCc1ccccc1)C(=O)N[C@@H](Cc1c[nH]c2ccccc12)C(=O)N[C@@H](CC(N)=O)C(N)=O` gave an inhibition of 16% (SIRT2; enzyme activity; inhibitor; 100 µM).
`COc1cc(C=CC(=O)CC(c2ccc([N+](=O)[O-])cc2)n2ccnc2)ccc1O` (stereo not drawn) has an inhibition of 87.6% (AMY2; enzyme activity; inhibitor; absorbance; 10 µg/mL).
`CCN(c1cc(C#CCN2CCOCC2)cc(C(=O)NCc2c(C)cc(C)[nH]c2=O)c1C)[C@H]1CC[C@H](N(C)CCOC)CC1` has an inhibition of 8% (N-lysine methyltransferase SMYD2 (SMYD2, Homo sapiens, UniProt Q9NRG4); enzyme activity; inhibitor; 1 µM).
`Cc1ccc(N(O)N=Nc2ccc(S(=O)(=O)Nc3cc(C)on3)cc2)cc1` gave an inhibition of 68.4% (AMY2; enzyme activity; inhibitor; 240 µg/mL).
The inhibition of `CN1CC(Oc2cnc(C#N)cc2-c2ccn3nc(NC(=O)C4CC4)cc3c2)C1` is reported as -4% (Receptor-interacting serine/threonine-protein kinase 1 (RIPK1, Homo sapiens, UniProt Q13546); enzyme activity; inhibitor; 1 µM).
The inhibition of `Oc1cccc(Nc2nc(-c3ccc(F)cc3F)cs2)c1` is reported as 14.4% (Maoa; cell-free assay; 10 µM).
The inhibition of `CCCN(O)N=Nc1ccc(S(=O)(=O)Nc2cc(C)on2)cc1` is reported as 57.9% (AMY2; enzyme activity; inhibitor; 240 µg/mL).
With `COc1cc(NC(C)=O)c(Cl)cc1C(=O)Nc1nccs1` the inhibition was 14.4% (Maoa; cell-free assay; 10 µM).
The inhibition of `COc1cc(C=Cc2cc(-c3ccccc3)nc(O)n2)ccc1O` is reported as 58.1% (AMY2; enzyme activity; inhibitor; absorbance; 1.25 µg/mL).
`CC(=S)NCCCC[C@H](NC(=O)OCc1ccccc1)C(=O)N[C@@H](Cc1c[nH]c2ccccc12)C(=O)N[C@@H](CCCCN)C(N)=O` has an inhibition of 36% (SIRT2; enzyme activity; inhibitor; 1 µM).
